From ChEMBL document CHEMBL1149797, “Synthesis and in vitro antibacterial activities of novel oxazolidinones” (Eur J Med Chem, 2008)
Converted amounts (≈) assume the structure as drawn.

Legend:
Type in all cases: functional
[1] = tested on: Staphylococcus epidermidis; experiment: Antibacterial activity against Staphylococcus epidermidis ATCC 155 by broth microdilution technique
In short: (§1)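 Broth microdilution per CLSI (NCCLS) guidelines. Compounds were dissolved in DMSO with water added to give an 80% DMSO stock, then diluted 1:10 to working solutions in water or medium. They were tested at 0.125, 0.25, 0.5, 1, 2, 4, 8 and 16 (two-fold series) against the final inoculum. Each run included sterility controls and vehicle controls (plain medium; 4%, 2%, 1% DMSO). MIC was read as growth inhibition.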

Streptococcus pyogenes = experiment: Antibacterial activity against Streptococcus pyogenes ATCC 14289 by broth microdilution technique; in short: as §1
Enterococcus faecalis [2] = experiment: Antibacterial activity against Enterococcus faecalis ATCC 35550 by broth microdilution technique; in short: as §1
Staphylococcus aureus [3] = experiment: Antibacterial activity against Staphylococcus aureus ATCC 25923 by broth microdilution technique; in short: as §1
Bacillus cereus = experiment: Antibacterial activity against Bacillus cereus ATCC 11778 by broth microdilution technique; in short: as §1
Bacillus pumilus = experiment: Antibacterial activity against Bacillus pumilus ATCC 14884 by broth microdilution technique; in short: as §1
Staphylococcus aureus [4] = experiment: Antibacterial activity against Staphylococcus aureus ATCC 29213 by broth microdilution technique
In short: (§2)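 Broth microdilution per NCCLS/CLSI. Compounds dissolved in DMSO with water added to give an 80% DMSO stock. Stock diluted 1:10 in 4-8% DMSO in water or medium to make the working solution. Tested at […]. Sterility controls run with each set. Inoculum viability controls included plain medium and 4%, 2% and 1% DMSO vehicle. MIC taken as growth inhibition.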

Enterococcus faecalis [5] = experiment: Antibacterial activity against multidrug-resistant Enterococcus faecalis ATCC 700802 by broth microdilution technique; in short: as §2
Staphylococcus aureus [6] = experiment: Antibacterial activity against linezolid-resistant Staphylococcus aureus NRS 119 with G 2576T mutation by broth microdilution technique; in short: as §2
Enterococcus faecium = experiment: Antibacterial activity against vancomycin-resistant Enterococcus faecium ATCC 700221 by broth microdilution technique; in short: as §2
Staphylococcus aureus [7] = experiment: Antibacterial activity against methicillin-resistant Staphylococcus aureus ATCC 700699 by broth microdilution technique; in short: as §2
Staphylococcus aureus [8] = experiment: Antibacterial activity against linezolid-resistant Staphylococcus aureus NRS 120 with G 2576T mutation by broth microdilution technique; in short: as §2
Streptococcus pneumoniae = experiment: Antibacterial activity against multidrug-resistant Streptococcus pneumoniae ATCC 700904 by broth microdilution technique; in short: as §2
Staphylococcus aureus [9] = experiment: Antibacterial activity against Staphylococcus aureus ATCC 9144 by broth microdilution technique; in short: as §2
Staphylococcus aureus [10] = experiment: Antibacterial activity against Staphylococcus aureus ATCC 14154 by broth microdilution technique; in short: as §2
Enterococcus faecalis [11] = experiment: Antibacterial activity against Enterococcus faecalis ATCC 14506 by broth microdilution technique; in short: as §1

SMILES	MIC [1] [µg/mL]	MIC (Streptococcus pyogenes) [µg/mL]	MIC (Enterococcus faecalis [2]) [µg/mL]	MIC (Staphylococcus aureus [3]) [µg/mL]	MIC (Bacillus cereus) [µg/mL]	MIC (Bacillus pumilus) [µg/mL]	MIC (Staphylococcus aureus [4]) [µg/mL]	MIC (Enterococcus faecalis [5]) [µg/mL]	MIC (Staphylococcus aureus [6]) [µg/mL]	MIC (Enterococcus faecium) [µg/mL]	MIC (Staphylococcus aureus [7]) [µg/mL]	MIC (Staphylococcus aureus [8]) [µg/mL]	MIC (Streptococcus pneumoniae) [µg/mL]	MIC (Staphylococcus aureus [9]) [µg/mL]	MIC (Staphylococcus aureus [10]) [µg/mL]	MIC (Enterococcus faecalis [11]) [µg/mL]
CC(=O)NC[C@H]1CN(c2ccc(N3CCN(C(=O)/C=C/c4ccc[nH]4)CC3)c(F)c2)C(=O)O1	0.5 (≈ 1.1 µM)	1 (≈ 2.2 µM)	1 (≈ 2.2 µM)	1 (≈ 2.2 µM)	1 (≈ 2.2 µM)	1 (≈ 2.2 µM)										
CC(=O)NC[C@H]1CN(c2ccc(N3CCN(C(=O)/C=C/c4ccc([N+](=O)[O-])o4)CC3)c(F)c2)C(=O)O1	≤ 0.12	≤ 0.12	0.25 (≈ 0.499 µM)	0.12 (≈ 0.239 µM)	≤ 0.12	≤ 0.12	0.12 (≈ 0.239 µM)	0.5 (≈ 0.997 µM)	2 (≈ 3.99 µM)	0.12 (≈ 0.239 µM)	0.12 (≈ 0.239 µM)	2 (≈ 3.99 µM)	0.25 (≈ 0.499 µM)	0.12 (≈ 0.239 µM)	0.12 (≈ 0.239 µM)	0.25 (≈ 0.499 µM)
CC(=O)NC[C@H]1CN(c2ccc(N3CCN(C(=O)/C=C/c4ccco4)CC3)c(F)c2)C(=O)O1	1 (≈ 2.19 µM)		0.5 (≈ 1.1 µM)	0.5 (≈ 1.1 µM)	0.5 (≈ 1.1 µM)	0.5 (≈ 1.1 µM)										
CC(=O)NC[C@H]1CN(c2ccc(N3CCN(C/C=C/c4ccco4)CC3)c(F)c2)C(=O)O1	8 (≈ 18.1 µM)	0.5 (≈ 1.13 µM)	2 (≈ 4.52 µM)	2 (≈ 4.52 µM)	0.5 (≈ 1.13 µM)	2 (≈ 4.52 µM)										
CC(=O)NC[C@H]1CN(c2ccc(N3CCN(C(=O)/C=C/c4ccc(C)o4)CC3)c(F)c2)C(=O)O1	0.5 (≈ 1.06 µM)	0.5 (≈ 1.06 µM)	1 (≈ 2.13 µM)	2 (≈ 4.25 µM)	1 (≈ 2.13 µM)	1 (≈ 2.13 µM)										
CC(=O)NC[C@H]1CN(c2ccc(N3CCN(C(=O)/C=C/c4ccc(COC(C)=O)o4)CC3)c(F)c2)C(=O)O1	2 (≈ 3.78 µM)	2 (≈ 3.78 µM)	4 (≈ 7.57 µM)	2 (≈ 3.78 µM)	4 (≈ 7.57 µM)	4 (≈ 7.57 µM)										

More lines, in order of falling MIC [1], values ahead:

MIC [1] [µg/mL]	MIC (Streptococcus pyogenes) [µg/mL]	MIC (Enterococcus faecalis [2]) [µg/mL]	MIC (Staphylococcus aureus [3]) [µg/mL]	MIC (Bacillus cereus) [µg/mL]	MIC (Bacillus pumilus) [µg/mL]	SMILES	MIC (Staphylococcus aureus [4]) [µg/mL]	MIC (Enterococcus faecalis [5]) [µg/mL]	MIC (Staphylococcus aureus [6]) [µg/mL]	MIC (Enterococcus faecium) [µg/mL]	MIC (Staphylococcus aureus [7]) [µg/mL]	MIC (Staphylococcus aureus [8]) [µg/mL]	MIC (Streptococcus pneumoniae) [µg/mL]	MIC (Staphylococcus aureus [9]) [µg/mL]	MIC (Staphylococcus aureus [10]) [µg/mL]	MIC (Enterococcus faecalis [11]) [µg/mL]
2 (≈ 4.28 µM)	0.5 (≈ 1.07 µM)	2 (≈ 4.28 µM)	4 (≈ 8.56 µM)	1 (≈ 2.14 µM)	1 (≈ 2.14 µM)	CC(=O)NC[C@H]1CN(c2ccc(N3CCN(C(=O)/C=C/c4ccncc4)CC3)c(F)c2)C(=O)O1										
1 (≈ 2.12 µM)		0.5 (≈ 1.06 µM)	0.5 (≈ 1.06 µM)	0.5 (≈ 1.06 µM)	0.5 (≈ 1.06 µM)	CC(=O)NC[C@H]1CN(c2ccc(N3CCN(C(=O)/C=C/c4ccsc4)CC3)c(F)c2)C(=O)O1										
0.5 (≈ 1.06 µM)	1 (≈ 2.12 µM)	0.5 (≈ 1.06 µM)	1 (≈ 2.12 µM)	0.5 (≈ 1.06 µM)	0.5 (≈ 1.06 µM)	CC(=O)NC[C@H]1CN(c2ccc(N3CCN(C(=O)/C=C/c4cccs4)CC3)c(F)c2)C(=O)O1										
0.5 (≈ 1.03 µM)	0.12 (≈ 0.246 µM)	1 (≈ 2.05 µM)	1 (≈ 2.05 µM)	0.25 (≈ 0.513 µM)	0.25 (≈ 0.513 µM)	CC(=O)NC[C@H]1CN(c2ccc(N3CCN(C/C=C/c4ccc([N+](=O)[O-])o4)CC3)c(F)c2)C(=O)O1										
